Assay results of several laboratories.
Each line is one published result; the experiments were not run side by side.
Target: Beta-adrenergic receptor kinase 1 (GRK2, Homo sapiens, UniProt P25098)
Sequence (P25098 1-689, as in one of the studies): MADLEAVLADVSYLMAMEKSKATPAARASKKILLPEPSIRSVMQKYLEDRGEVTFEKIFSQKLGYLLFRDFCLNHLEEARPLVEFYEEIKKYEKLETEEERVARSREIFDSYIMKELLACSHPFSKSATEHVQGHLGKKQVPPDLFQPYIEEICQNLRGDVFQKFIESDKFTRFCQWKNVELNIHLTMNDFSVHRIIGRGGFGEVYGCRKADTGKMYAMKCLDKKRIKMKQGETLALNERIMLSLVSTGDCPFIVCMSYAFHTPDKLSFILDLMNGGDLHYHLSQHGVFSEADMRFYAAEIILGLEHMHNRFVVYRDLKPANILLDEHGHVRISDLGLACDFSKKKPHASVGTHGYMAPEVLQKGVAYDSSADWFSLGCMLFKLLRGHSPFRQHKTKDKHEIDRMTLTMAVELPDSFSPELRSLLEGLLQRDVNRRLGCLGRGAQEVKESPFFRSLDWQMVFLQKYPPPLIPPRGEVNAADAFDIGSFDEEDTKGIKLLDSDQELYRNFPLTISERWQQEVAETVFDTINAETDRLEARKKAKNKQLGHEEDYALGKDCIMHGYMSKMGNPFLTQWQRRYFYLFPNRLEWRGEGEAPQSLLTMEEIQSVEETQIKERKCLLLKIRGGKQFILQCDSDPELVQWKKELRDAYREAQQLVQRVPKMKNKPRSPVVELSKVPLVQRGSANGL

Structure (SMILES)	read-out	mode	technique	concentration	measurement	value
CC(C)(O)[C@H]1CC[C@H](Nc2ccc3ncc(-c4cccc(C(F)(F)F)c4)n3n2)CC1	enzyme activity	inhibitor		1 µM	remaining activity	116%
CN1CC(Oc2cnc(C#N)cc2-c2ccn3nc(NC(=O)C4CC4)cc3c2)C1	enzyme activity	inhibitor		1 µM	inhibition	5%
Cc1noc([C@H]2C[C@@H](c3ccc(C(F)(F)F)cc3)CN(C(=O)N3CCS(=O)(=O)C3)C2)n1	cell-free assay		competition with immobilised ligand	1 µM	remaining binding	83%
Cc1cc(NC(=O)c2cccc3cc(-c4cccc5[nH]nc(N)c45)ccc23)ccc1F	enzyme activity	inhibitor		0.1 µM	activity vs control	73%
O=C(Nc1cnn(-c2csc(C(=O)NC3COC3)c2)c1)Nc1c(F)cccc1Cl	enzyme activity	inhibitor		5 µM	remaining activity	106%
CC(C)(C)c1nc(-c2cccc(NS(=O)(=O)c3c(F)cccc3F)c2F)c(-c2ccnc(N)n2)s1	enzyme activity	inhibitor	radiometric	1 µM	remaining activity	95%
O=C(NC[C@@H]1[C@H]2CN(C(=O)OCc3cc(C(F)(F)F)cc(C(F)(F)F)c3)C[C@@H]12)c1ccc2[nH]nnc2c1	cell-free assay		competition with immobilised ligand	1 µM	remaining binding	71%
Cc1ccc(C(=O)NCc2ccsc2)cc1C#Cc1cn(C(C)C)c2ncnc(N)c12	enzyme activity	inhibitor		1 µM	activity vs control	101%
CC1CCCN1c1nccc(-c2cnn3ncccc23)n1 (stereo not shown)	binding		competition with immobilised ligand	1 µM	remaining binding	69%
CN(C(=O)c1ccccc1)c1cc(N(C)c2ccc3c(c2)CCc2ccc(C(=O)NCCN4CCOCC4)cc2C3=O)ccc1F	cell-free assay		competition with immobilised ligand	1 µM	remaining binding	100%
O=C1Nc2ccc(Cl)cc2C1=Cc1cc(Cl)c(O)c(Cl)c1	cell-free assay			0.5 µM	remaining signal	93.4%
O=C(NCc1ncc(C(F)(F)F)cc1Cl)c1ccc2c(c1)C1(CCS(=O)(=O)CC1)[C@H](C1CC1)N2S(=O)(=O)c1ccc(F)cc1	cell-free assay		competition with immobilised ligand	1 µM	remaining binding	56%
O=C(Nc1cnn(-c2csc(C(=O)NC3COC3)c2)c1)Nc1ccccc1Cl	enzyme activity	inhibitor		5 µM	remaining activity	96.1%
CCCCNc1ncc2c(-c3ccc(F)cc3)nn(C[C@H]3CC[C@H](N)CC3)c2n1	target engagement in cells	inhibitor	chemoproteomics	20 mM	inhibition	-6.2%
COc1cc2ncnc(Nc3ccc(Oc4ccccc4)cc3C)c2cc1OC	enzyme activity	inhibitor		1 µM	inhibition	-1%
N#CCCc1ccc2c(c1)-c1[nH]c3ccc([N+](=O)[O-])cc3c1CC(=O)N2	cell-free assay			0.5 µM	remaining signal	96.4%
